# PREPL inhibitor: inhibits the human prolyl oligopeptidase-like enzyme; Q4J6C6; recombinant PREPL, fluorescence polarization activity-based probe; inhibition, % at 5.96 µM; 320,000 tested, 0.68% active; in the data active means inhibition above about 43%;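 further: 0% = enzyme with DMSO and 100% = wells lacking enzyme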
# Target sequence (Q4J6C6 whole entry, looked up): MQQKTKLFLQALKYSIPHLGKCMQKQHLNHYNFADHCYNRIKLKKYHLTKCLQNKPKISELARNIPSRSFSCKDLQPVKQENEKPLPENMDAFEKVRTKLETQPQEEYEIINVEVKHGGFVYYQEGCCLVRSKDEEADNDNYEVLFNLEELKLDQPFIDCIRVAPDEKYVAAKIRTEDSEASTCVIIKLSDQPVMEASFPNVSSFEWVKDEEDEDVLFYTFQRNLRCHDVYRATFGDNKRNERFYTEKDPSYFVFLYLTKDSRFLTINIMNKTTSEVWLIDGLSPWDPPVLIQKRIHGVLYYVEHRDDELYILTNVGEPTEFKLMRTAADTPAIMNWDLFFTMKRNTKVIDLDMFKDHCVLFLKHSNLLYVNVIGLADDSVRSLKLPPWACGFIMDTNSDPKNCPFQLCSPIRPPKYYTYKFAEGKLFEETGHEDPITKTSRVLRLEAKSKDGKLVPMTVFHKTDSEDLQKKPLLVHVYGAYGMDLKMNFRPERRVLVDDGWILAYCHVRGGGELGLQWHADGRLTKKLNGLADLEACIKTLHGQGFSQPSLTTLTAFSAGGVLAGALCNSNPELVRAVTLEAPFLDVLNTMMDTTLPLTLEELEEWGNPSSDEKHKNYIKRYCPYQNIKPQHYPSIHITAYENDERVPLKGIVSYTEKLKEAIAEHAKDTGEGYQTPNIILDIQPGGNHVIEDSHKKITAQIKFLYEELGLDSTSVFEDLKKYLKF
# IDE act: boosts human insulin-degrading enzyme activity in HEK cells; FAbeta-B cleavage, fluorescence polarization; 0% vehicle, 100% cell-free pure enzyme wells; activation, % at 5.96 µM; 340,000 tested, 0.073% active;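 active means activation above the mean of all tested compounds plus 3 SD, set per screening campaign, cut at about 17% in these data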
# ARFGAP1 inhibitor: inhibits rat ARF GTPase activating protein 1. Q62848. Arfgap1-stimulated ARF1 GTP hydrolysis, GDP FP detection. inhibition, % at 16.5 µM. 360,000 tested, 0.26% active. AID 651572;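 active means inhibition above a per-plate limit, mean inhibition of low control wells plus 3 SD, cut at about 25% in these data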;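 further: 0% = DMSO wells with enzyme and 100% = wells lacking Arfgap1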
#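 Assay system: Rat Arfgap1 GAP domain (His6, aa 1-136), purified enzyme | Buffer or medium: HEPES 25 mM pH 7.5, NaCl 150 mM, MgCl2, DTT | Schedule: GTP hydrolysis reaction 2 h at 25 °C | Signal: FP of antibody-bound GDP Alexa 633 tracer, ex 620/em 688 nm | Measure: Percent inhibition of Arfgap1-stimulated GTP hydrolysis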
# IDE cell inh: inhibits human insulin-degrading enzyme in HEK cells; FAbetaB cleavage, fluorescence polarization; inhibition, % at 5.59 µM; 320,000 tested, 0.41% active;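 active means percent inhibition above the average of all tested compounds plus 3 SD, set per screening campaign, cut at about 16% in these data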;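 further: IDE supplied by intact live HEK cells; FP after avidin binding of uncleaved biotin substrate so inhibition keeps polarization high; 0% = DMSO wells and 100% = 60 µM reference IDE inhibitor Ii1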
# ASAP1 GAP inh: ASAP1 ArfGAP inhibition | Q9ULH1 | ASAP1-stimulated ARF1 GTP hydrolysis, GDP FP detection | inhibition, % at 16.5 µM | 360,000 tested, 0.19% active | AID 624377; in the data active means inhibition above about 25%;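 further: 0% = vehicle with enzyme and substrate and 100% = no enzyme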
# IDE inh confirm: confirmation of human insulin-degrading enzyme inhibitors in cells; shares compounds with IDE cell inh; HEK cells, FAbetaB cleavage, fluorescence polarization; inhibition, % at 5.59 µM; 1,200 tested, 51% active; AID 435028;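 active means mean inhibition across triplicate wells above the cutoff set by the earlier primary insulin-degrading enzyme screen, cut at about 16% in these data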;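 further: 0% = DMSO wells and 100% = 60 µM reference IDE inhibitor Ii1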
# HEK293 tox: kills HEK cells in IDE inhibitor counter-screen; shares compounds with IDE cell inh; HEK293 cytotoxicity, ATP luminescence; inhibition, % at 5.59 µM; 1,200 tested, 28% active; in the data active means inhibition above about 22%;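 further: 0% = vehicle wells and 100% = reference cytotoxic drug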
# Active calls of the source: *; . = no result shown. The list is not random: actives were taken first. Their share in the collection is about 1.2%.
SMILES,PREPL inhibitor,IDE act,ARFGAP1 inhibitor,IDE cell inh,ASAP1 GAP inh,IDE inh confirm,HEK293 tox
O=C(NNC(=O)c1cccc2ccccc12)c1ccc(-c2ccccc2)cc1,2,-8,0,18*,-17,3,47*
COC(=O)C1=CO[C@@H](O[C@@H]2O[C@H](CO)[C@@H](O)[C@H](O)[C@H]2O)C2C1C=C[C@@]2(O)CO (some centres not stated),14,2,4,-1,6,.,.
C#CCOCCOCCOCCNc1nc(N2CCN(C(=O)[C@H](CCCCN)n3cc([C@@H](N)CO)nn3)CC2)nc(N2CCN(C(=O)[C@H](Cc3cc4ccccc4[nH]3)n3cc([C@@H](N)CO)nn3)CC2)n1,34,.,.,6,.,.,.
CCN(CC)C(=O)Cn1cc(C(=O)C(=O)N2CC=C(c3ccccc3)CC2)c2ccccc21,-13,-22,13,19*,-4,21*,9
CCC(=O)NC(c1cccs1)c1cc(Cl)c2ccccc2c1O (configuration not stated),8,1,8,17*,1,8,10
CC(=O)Oc1c(-c2ccc(Br)o2)oc2ccccc2c1=O,-2,-55,-2,57*,0,74*,13
Cc1nc(NC(=O)c2ccccc2)sc1-c1csc(Nc2cccc(F)c2)n1,6,.,.,4,.,.,.
COc1cc(CN(C)CC2CCCN(CCc3ccccc3F)C2)cc(Cl)c1OC (configuration not stated),.,1,6,.,1,.,.
O=C1OC[C@H]2CCCN2C(=O)[C@@H](CC(=O)N(CCO)Cc2ccccc2)C/C=C\CC[C@@H]1Cc1ccc(F)cc1,27,6,-5,0,9,.,.
Cc1ccc(S(=O)(=O)/N=C2/NC(=O)/C(=C/c3cc([N+](=O)[O-])ccc3O)S2)cc1,16,-45,-7,58*,-5,80*,5
CN1CCN(c2ncnc3c2[nH]c2ccc(F)cc23)CC1,7,-14,8,23*,11,10,12
Cc1cc(=O)n2[nH]c(N)c(N=Nc3ccccc3)c2n1,13,2,-4,-8,-9,.,.
Cc1cc(C)c[n+](C(C)C(=O)c2ccc(-c3ccccc3)cc2)c1 (configuration not stated),34,-25,-9,17*,1,13,71*
NC(N)=N/N=C/c1ccc(Cl)cc1Cl,17,-8,-7,23*,-12,4,25*
CCOC(=O)c1sc(N/N=C/c2cccc(C)c2)nc1C,11,-2,1,-2,-5,.,.
CN(CCC#N)C(=O)COC(=O)C1c2ccccc2Oc2ccccc21,-3,2,-2,-1,2,.,.
COc1cc(/C=C2\SC(=S)N(NC(=O)c3cccnc3)C2=O)ccc1O,-255,-130,-2,114*,9,159*,9
CN(C)C(=O)CCc1ccc2c3c([nH]c2c1)[C@]1(CCC2CCCC2)[C@@H](C(=O)N2CCOCC2)C[C@H](CC(=O)NC(C)(C)C)C(=O)N1CC3,.,4,-3,.,8,.,.
C=CCN(C(=O)CSc1nc2[nH]ncc2c(=O)n1-c1ccccc1OC)c1ccccc1,-2,-13,1,18*,-12,13,3
Cc1cccc(Nc2nc(N)c(C#N)c(CC#N)c2C#N)c1,4,-7,-8,26*,12,19*,13
O=C(O)CSCC(=O)N1CCN(c2ccnc3cc(Cl)ccc23)CC1,0,-14,.,30*,.,6,6
COc1ccc(S(=O)(=O)Nc2cc3c4c(c2)CCN4C(=O)CC3)cc1OC,6,-3,1,2,2,.,.
COc1ccc2c(n1)Sc1nc3ccccc3nc1N2,-1,-35,-5,28*,-7,55*,12
Fc1ccc2[nH]c3c(N4CCc5ccccc5C4)ncnc3c2c1,14,.,19,29*,15,12,77*
Cc1ccccc1-n1c(SCc2csc(Nc3ccccc3)n2)nnc1-c1cccnc1,27,-13,15,21*,7,7,20
SMILES,PREPL inhibitor,IDE act,ARFGAP1 inhibitor,IDE cell inh,ASAP1 GAP inh,IDE inh confirm,HEK293 tox
COCCNC(=O)/C(C#N)=C/c1ccc(N2CCOCC2)o1,4,-16,7,16*,13,16,7
Cc1noc(NS(=O)(=O)c2ccc(NC(=O)C(Cl)(Cl)Cl)cc2)c1C,8,5,2,6,0,.,.
Cc1ccc(Cn2c(-c3nonc3N)nc3ccccc32)cc1,-4,14,6,-1,-3,.,.
COCCCNc1cc(C)nc2ccccc12,3,3,5,-2,1,.,.
COc1cc(C2CC(=O)Oc3c(C(CCN4CCOCC4)c4ccc(N(C)C)cc4)c(OC)cc(OC)c32)cc(OC)c1OC (configuration not stated),38,3,5,2,-1,.,.
COc1cccc(C(=O)Nc2ccc(-c3nnc(-c4ccco4)o3)cc2)c1,-12,-9,1,22*,-6,9,23*
Cc1ccc2nc(-c3ccc(NC(=O)c4ccco4)cc3)[nH]c2c1,3,-24,.,17*,.,14,10
Clc1ccc2[nH]c3c(N4CCC5(CC4)OCCO5)ncnc3c2c1,19,.,.,22*,.,10,60*
COc1cc2c(cc1OC)[C@@H](Cc1ccc(OCCC#N)cc1)N(C)CC2,6,2,-3,1,2,.,.
Fc1ccc(Nc2nnc(C(F)(F)F)s2)cc1Cl,-20,6,-9,9,7,.,.
CC(C)[C@H](NC(=O)c1ccccc1)C(=O)NC1=NCCS1,5,4,4,0,4,.,.
Cc1ccc(-n2c(O)c(/C=C3/C(c4ccccc4)=Nc4ccccc43)c(=O)[nH]c2=O)cc1,-9,4,-1,3,-8,.,.
CC(C)[C@@H]1NC(=O)[C@@H]2CSCCS(=O)(=O)N2C1=O,.,.,13,.,0,.,.
COC1OC2COC(c3ccccc3)OC2C(O)C1NC(=O)c1ccccc1 (configuration not stated),.,7,-3,.,0,.,.
O=C(Nc1ccc(C(=O)OC[C@@H]2CCCN3CCCC[C@H]23)cc1)c1cccc(Br)c1,-26,-14,14,32*,-2,6,10
COC(c1ccc(Cl)cc1)(c1ccc(Cl)cc1)C(Oc1nc(C)cc(C)n1)C(=O)O (configuration not stated),10,1,-2,-1,6,.,.
CC1CCCC(NC(=O)CCCCCn2c(=S)[nH]c3ccsc3c2=O)C1C (configuration not stated),.,.,-8,.,3,.,.
CCOC(=O)c1c(C)[nH]c(C(=O)OCC(=O)NCc2ccc(OC)c(OC)c2)c1C,-6,3,3,1,9,.,.
COc1ccc(S(=O)(=O)c2c(N)n(Cc3ccco3)c3nc4ccccc4nc23)cc1,10,-13,17,23*,11,10,5
CC(CCN1C(N(C)C)=NC[C@@H]1C)c1ccccc1 (some centres not stated),16,5,-6,2,6,.,.

# High-throughput results (PubChem BioAssay)
